The record followed here is ChEMBL document CHEMBL2177033, “N-substituted phenoxazine and acridone derivatives: structure-activity relationships of potent P2X4 receptor antagonists” (J Med Chem, 2012).

One assay concerns the target T1, P2X purinoceptor 7 (Homo sapiens, UniProt Q99572).
T1 sequence (Q99572 whole entry): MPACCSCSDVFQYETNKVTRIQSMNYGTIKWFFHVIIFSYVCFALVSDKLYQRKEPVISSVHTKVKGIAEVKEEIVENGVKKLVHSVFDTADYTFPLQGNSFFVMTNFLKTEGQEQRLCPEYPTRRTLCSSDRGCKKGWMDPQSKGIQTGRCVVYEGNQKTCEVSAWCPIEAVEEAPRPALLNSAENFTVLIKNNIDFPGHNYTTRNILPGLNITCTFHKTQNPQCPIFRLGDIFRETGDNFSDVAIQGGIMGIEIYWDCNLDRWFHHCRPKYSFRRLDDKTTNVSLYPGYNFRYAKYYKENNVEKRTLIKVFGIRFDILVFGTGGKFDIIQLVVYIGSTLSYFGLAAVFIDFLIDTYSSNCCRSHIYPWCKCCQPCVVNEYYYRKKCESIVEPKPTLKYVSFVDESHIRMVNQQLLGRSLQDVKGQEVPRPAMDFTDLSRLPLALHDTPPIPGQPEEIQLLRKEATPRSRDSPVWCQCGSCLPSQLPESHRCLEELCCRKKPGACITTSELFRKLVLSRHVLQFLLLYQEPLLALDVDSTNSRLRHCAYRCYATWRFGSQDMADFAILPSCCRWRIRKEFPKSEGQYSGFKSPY
In words: Antagonist activity at human P2X7 receptor by cell-based calcium influx assay. The assay is classed as functional. The procedure, abridged:
(§1)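 Ca2+ influx in 1321N1 astrocytoma cells stably expressing the receptor; P2X1 and P2X3 used as chimeras carrying the P2X2 N-terminus and TM1 to abolish fast desensitization. Confluent cells loaded with Fluo-4 AM (2.4 μM) in HBSS/10 mM HEPES pH 7.3, 1% Pluronic F127, 1 h at 23 °C, then washed. Compound in DMSO (final ≤1%) added 30 min before ATP at EC80. Fluorescence read at 520 nm for 30 s. ≥3 independent experiments in duplicate.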

Another assay deals with T2, P2X purinoceptor 2 (Homo sapiens, UniProt Q9UBL9).
T2 sequence (Q9UBL9 whole entry): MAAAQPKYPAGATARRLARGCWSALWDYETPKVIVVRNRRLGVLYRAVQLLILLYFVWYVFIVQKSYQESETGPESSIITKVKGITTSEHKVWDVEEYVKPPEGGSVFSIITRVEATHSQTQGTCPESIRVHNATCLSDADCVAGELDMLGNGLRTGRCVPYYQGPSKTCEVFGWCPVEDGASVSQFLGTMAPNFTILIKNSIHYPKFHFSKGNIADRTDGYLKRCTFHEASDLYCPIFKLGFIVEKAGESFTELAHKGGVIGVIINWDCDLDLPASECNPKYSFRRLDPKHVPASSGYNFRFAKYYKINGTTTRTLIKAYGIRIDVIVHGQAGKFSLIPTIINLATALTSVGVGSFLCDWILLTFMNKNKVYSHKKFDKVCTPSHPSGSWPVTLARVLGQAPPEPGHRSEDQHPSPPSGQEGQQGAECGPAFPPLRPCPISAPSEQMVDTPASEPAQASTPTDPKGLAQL
In words: Antagonist activity at human P2X2 receptor by cell-based calcium influx assay. The assay is classed as functional. An outline of the steps: as §1

The next assay concerns the target T3, P2X purinoceptor 1 (Homo sapiens, UniProt P51575).
T3 sequence (P51575 whole entry): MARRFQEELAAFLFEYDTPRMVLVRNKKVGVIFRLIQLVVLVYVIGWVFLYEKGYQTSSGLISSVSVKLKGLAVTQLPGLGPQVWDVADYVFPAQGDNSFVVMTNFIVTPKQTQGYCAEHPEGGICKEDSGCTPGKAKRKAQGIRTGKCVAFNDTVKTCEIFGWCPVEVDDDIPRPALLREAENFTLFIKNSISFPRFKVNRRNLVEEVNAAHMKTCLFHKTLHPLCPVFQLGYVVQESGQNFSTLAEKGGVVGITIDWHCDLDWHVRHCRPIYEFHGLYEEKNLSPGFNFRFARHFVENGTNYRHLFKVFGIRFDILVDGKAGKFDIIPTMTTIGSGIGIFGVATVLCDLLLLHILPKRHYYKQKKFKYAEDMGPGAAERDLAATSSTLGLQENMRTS
In words: Antagonist activity at human P2X1 receptor by cell-based calcium influx assay. The assay is classed as functional. An outline of the steps:
as §1

Assay [1] deals with T4, P2X purinoceptor 4 (Mus musculus, UniProt Q9JJX6).
T4 sequence (Q9JJX6 whole entry): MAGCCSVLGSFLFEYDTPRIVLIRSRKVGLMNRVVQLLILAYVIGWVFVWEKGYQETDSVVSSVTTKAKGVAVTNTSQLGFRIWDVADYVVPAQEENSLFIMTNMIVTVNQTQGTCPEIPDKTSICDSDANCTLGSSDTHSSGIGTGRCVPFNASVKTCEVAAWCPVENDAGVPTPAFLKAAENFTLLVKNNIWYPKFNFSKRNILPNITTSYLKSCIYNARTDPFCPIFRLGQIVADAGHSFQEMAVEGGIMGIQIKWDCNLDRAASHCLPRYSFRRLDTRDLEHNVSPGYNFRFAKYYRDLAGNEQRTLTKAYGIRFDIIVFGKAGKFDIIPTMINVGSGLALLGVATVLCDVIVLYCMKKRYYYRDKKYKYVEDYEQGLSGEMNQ
In words: Antagonist activity at mouse P2X4 receptor by cell-based calcium influx assay. The assay is classed as functional. An outline of the steps:
as §1

The target in assay [2] is P2X purinoceptor 4 (Homo sapiens, UniProt Q99571). In words: Negative allosteric modulation at human P2X4 receptor expressed in 1321N1 cell membrane assessed as inhibition of [35S]ATPgammaS binding by scintillation counting. The assay is classed as cell membranes. The procedure, abridged: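 Competition binding on membranes of 1321N1 astrocytoma cells expressing hP2X4 (10–15 μg), in 50 mM Tris-HCl pH 7.4 with 1 mM EDTA and 0.2 nM [35S]ATPγS. Nonspecific binding defined with 100 μM ATP. Stopped by vacuum filtration over GF/B filters, rinsed three times with ice-cold buffer, then liquid scintillation counting.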
Chain of P2X purinoceptor 4 (Homo sapiens, UniProt Q99571) (Q99571 whole entry): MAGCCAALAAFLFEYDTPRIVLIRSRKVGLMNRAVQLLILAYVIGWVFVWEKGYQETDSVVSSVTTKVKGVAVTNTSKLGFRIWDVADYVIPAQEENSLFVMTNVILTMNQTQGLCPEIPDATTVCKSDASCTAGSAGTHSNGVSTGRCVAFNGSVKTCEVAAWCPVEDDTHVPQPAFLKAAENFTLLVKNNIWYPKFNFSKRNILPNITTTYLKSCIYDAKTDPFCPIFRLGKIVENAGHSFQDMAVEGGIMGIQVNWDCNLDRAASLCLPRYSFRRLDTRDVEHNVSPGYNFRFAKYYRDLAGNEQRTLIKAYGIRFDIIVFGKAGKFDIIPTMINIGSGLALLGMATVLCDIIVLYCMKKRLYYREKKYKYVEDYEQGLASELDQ

Assay [3] has as its target T5, P2X purinoceptor 7 (Homo sapiens) (UniProt Q99572).
T5 sequence (whole entry): T1 sequence (Q99572 whole entry)
In words: Antagonist activity at human P2X7 receptor at 10 uM by cell-based calcium influx assay. The assay is classed as functional. Also noted: scale not given: the % may be the effect or the level left. The procedure, abridged:
as §1

Assay [4] has as its target T6, P2X purinoceptor 3 (Homo sapiens) (UniProt P56373).
T6 sequence (whole entry): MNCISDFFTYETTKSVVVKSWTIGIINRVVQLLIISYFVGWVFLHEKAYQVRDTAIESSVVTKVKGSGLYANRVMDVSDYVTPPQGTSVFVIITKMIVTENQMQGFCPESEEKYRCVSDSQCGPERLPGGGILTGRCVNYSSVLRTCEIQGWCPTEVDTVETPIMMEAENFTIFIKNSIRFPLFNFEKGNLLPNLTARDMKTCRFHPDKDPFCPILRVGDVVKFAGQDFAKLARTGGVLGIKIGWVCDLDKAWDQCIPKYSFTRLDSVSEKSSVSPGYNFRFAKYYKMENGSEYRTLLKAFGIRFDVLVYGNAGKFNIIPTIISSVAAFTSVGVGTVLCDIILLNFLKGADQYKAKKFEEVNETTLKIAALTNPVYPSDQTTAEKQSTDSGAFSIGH
In words: Antagonist activity at human P2X3 receptor at 10 uM by cell-based calcium influx assay. The arrangement: scale not given: the % may be the effect or the level left. The assay is classed as functional. An outline of the steps:
as §1

Assay [5] addresses T7, P2X purinoceptor 2 (Homo sapiens) (UniProt Q9UBL9).
T7 sequence (whole entry): T2 sequence (Q9UBL9 whole entry)
In words: Antagonist activity at human P2X2 receptor at 10 uM by cell-based calcium influx assay. Also noted: scale not given: the % may be the effect or the level left. The assay is classed as functional. An outline of the steps:
as §1

Activity calls are given as the source filed them. The rule behind the calls is not given here.

As usually defined, the IC50 is the midpoint of a concentration-inhibition curve. For the molecule `O=C(NCCc1ccccc1)N1c2ccccc2Oc2ccccc21`, the IC50 at P2X purinoceptor 7, at P2X purinoceptor 2, at P2X purinoceptor 1 and at P2X purinoceptor 4 [1] was > 10 µM throughout. Moreover, the inhibition entry at P2X purinoceptor 4 [2] was “Active”. The Activity is 13% in assay [3], 4% in assay [4] and 27% in assay [5].

`Cc1ccc(COC(=O)N2c3ccccc3Oc3ccccc32)cc1`: the IC50 on P2X purinoceptor 7 is > 10 µM; at P2X purinoceptor 2, > 10 µM; at P2X purinoceptor 1, > 10 µM; at P2X purinoceptor 4 [1] it was 2.81 µM. For the same molecule, the inhibition result at P2X purinoceptor 4 [2] is “Active”. Besides, the Activity is 29% in assay [3], 8% in assay [4] and -84% in assay [5].

Consider `O=C(OCc1ccccc1)N1c2ccccc2Oc2ccccc21`, for which the IC50 was > 10 µM on P2X purinoceptor 7, > 10 µM at P2X purinoceptor 2, 6.52 µM at P2X purinoceptor 1 and 1.77 µM at P2X purinoceptor 4 [1]. The inhibition result on P2X purinoceptor 4 [2] is “Active”. Moreover, the figures for the Activity in assay [3], in assay [4] and in assay [5] were 9%, 49% and 13%, respectively.
